Laboratory results reported in ChEMBL document CHEMBL4715736, “Identification of anticancer agents based on the thieno[2,3-b]pyridine and 1H-pyrazole molecular scaffolds” (2016).

Columns and labels:
Type in all cases: functional
NCI-H322M = experiment: Growth inhibition of human NCI-H322M cells assessed as cell growth at 1 uM incubated for 48 hrs by sulforhodamine B assay relative to control; details: read-out: Activity
SNB-19 = experiment: Growth inhibition of human SNB-19 cells assessed as cell growth at 0.1 uM incubated for 48 hrs by sulforhodamine B assay relative to control; details: read-out: Activity
SK-MEL-2 = experiment: Growth inhibition of human SK-MEL-2 cells assessed as cell growth at 0.01 uM incubated for 48 hrs by sulforhodamine B assay relative to control; details: read-out: Activity
LOX IMVI [1] = experiment: Growth inhibition of human LOX IMVI cells assessed as cell growth at 1 uM incubated for 48 hrs by sulforhodamine B assay relative to control; details: read-out: Activity
SNB-75 [2] = experiment: Growth inhibition of human SNB-75 cells assessed as cell growth at 0.01 uM incubated for 48 hrs by sulforhodamine B assay relative to control; details: read-out: Activity
Malme-3M [3] = experiment: Growth inhibition of human Malme-3M cells assessed as cell growth at 100 uM incubated for 48 hrs by sulforhodamine B assay relative to control; details: read-out: Activity
NCI-H522 = experiment: Growth inhibition of human NCI-H522 cells assessed as cell growth at 0.01 uM incubated for 48 hrs by sulforhodamine B assay relative to control; details: read-out: Activity
NCI/ADR-RES [4] = experiment: Growth inhibition of human NCI/ADR-RES cells assessed as cell growth at 100 uM incubated for 48 hrs by sulforhodamine B assay relative to control; details: read-out: Activity
NCI/ADR-RES [5] = experiment: Growth inhibition of human NCI/ADR-RES cells assessed as cell growth at 0.1 uM incubated for 48 hrs by sulforhodamine B assay relative to control; details: read-out: Activity
Malme-3M [6] = experiment: Growth inhibition of human Malme-3M cells assessed as cell growth at 0.01 uM incubated for 48 hrs by sulforhodamine B assay relative to control; details: read-out: Activity
MOLT-4 = experiment: Growth inhibition of human MOLT-4 cells assessed as cell growth at 0.01 uM incubated for 48 hrs by sulforhodamine B assay relative to control; details: read-out: Activity
SW-620 = experiment: Growth inhibition of human SW-620 cells incubated for 48 hrs by sulforhodamine B assay
Procedure, shortened: (§1)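 NCI DTP 60-line human tumour panel. Dose-response curves were run only for ligands active in the initial 10 µM screen. GI50 (concentration giving 50% of maximal inhibition of proliferation) and TGI (concentration giving total growth inhibition) were derived from these curves.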

SF-539 = experiment: Growth inhibition of human SF-539 cells assessed as cell growth at 100 uM incubated for 48 hrs by sulforhodamine B assay relative to control; details: read-out: Activity
UACC-257 [7] = experiment: Growth inhibition of human UACC-257 cells assessed as cell growth at 100 uM incubated for 48 hrs by sulforhodamine B assay relative to control; details: read-out: Activity
MDA-MB-468 = experiment: Growth inhibition of human MDA-MB-468 cells assessed as cell growth at 0.1 uM incubated for 48 hrs by sulforhodamine B assay relative to control; details: read-out: Activity
SK-MEL-5 = experiment: Growth inhibition of human SK-MEL-5 cells assessed as cell growth at 0.01 uM incubated for 48 hrs by sulforhodamine B assay relative to control; details: read-out: Activity
IGROV-1 = experiment: Growth inhibition of human IGROV-1 cells assessed as cell growth at 0.01 uM incubated for 48 hrs by sulforhodamine B assay relative to control; details: read-out: Activity
SNB-75 [8] = experiment: Growth inhibition of human SNB-75 cells incubated for 48 hrs by sulforhodamine B assay; procedure, shortened: as §1
ACHN [9] = experiment: Growth inhibition of human ACHN cells assessed as cell growth at 0.1 uM incubated for 48 hrs by sulforhodamine B assay relative to control; details: read-out: Activity
786-0 = experiment: Growth inhibition of human 786-0 cells assessed as cell growth at 1 uM incubated for 48 hrs by sulforhodamine B assay relative to control; details: read-out: Activity
Procedure, shortened: (§2)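 NCI Developmental Therapeutics Program NCI60 panel. Compounds that were active in the 10 µM one-dose screen went on to dose–response testing. Growth at each concentration is expressed relative to untreated control (100%). GI50 (concentration giving 50% of maximal inhibition of proliferation) and TGI (concentration giving total growth inhibition) were derived from the curves.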

OVCAR-3 [10] = experiment: Growth inhibition of human OVCAR-3 cells assessed as cell growth at 100 uM incubated for 48 hrs by sulforhodamine B assay relative to control; details: read-out: Activity
HOP-92 [11] = experiment: Growth inhibition of human HOP-92 cells assessed as cell growth at 1 uM incubated for 48 hrs by sulforhodamine B assay relative to control; details: read-out: Activity
ACHN [12] = experiment: Growth inhibition of human ACHN cells incubated for 48 hrs by sulforhodamine B assay; details: for CC50: read-out: LC50 (the source's name); procedure, shortened: as §2
LOX IMVI [13] = experiment: Growth inhibition of human LOX IMVI cells incubated for 48 hrs by sulforhodamine B assay
Procedure, shortened: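 NCI60 panel at the NCI Developmental Therapeutics Program. Only compounds active in the 10 µM screen went to dose-response testing. GI50, the concentration giving 50% of maximal inhibition of proliferation, and TGI, the concentration giving total growth inhibition, were derived from the dose-response curves.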

RPMI-8226 = experiment: Growth inhibition of human RPMI-8226 cells incubated for 48 hrs by sulforhodamine B assay; procedure, shortened: as §1
HOP-92 [14] = experiment: Growth inhibition of human HOP-92 cells assessed as cell growth at 100 uM incubated for 48 hrs by sulforhodamine B assay relative to control; details: read-out: Activity
COLO 205 [15] = experiment: Growth inhibition of human COLO 205 cells assessed as cell growth at 100 uM incubated for 48 hrs by sulforhodamine B assay relative to control; details: read-out: Activity; procedure, shortened: as §2
BT-549 = experiment: Growth inhibition of human BT-549 cells assessed as cell growth at 0.01 uM incubated for 48 hrs by sulforhodamine B assay relative to control; details: read-out: Activity
COLO 205 [16] = experiment: Growth inhibition of human COLO 205 cells assessed as cell growth at 0.1 uM incubated for 48 hrs by sulforhodamine B assay relative to control; details: read-out: Activity; procedure, shortened: as §2
OVCAR-5 = experiment: Growth inhibition of human OVCAR-5 cells assessed as cell growth at 0.1 uM incubated for 48 hrs by sulforhodamine B assay relative to control; details: read-out: Activity
T47D = experiment: Growth inhibition of human T47D cells assessed as cell growth at 100 uM incubated for 48 hrs by sulforhodamine B assay relative to control; details: read-out: Activity
HOP-92 [17] = experiment: Growth inhibition of human HOP-92 cells assessed as cell growth at 0.01 uM incubated for 48 hrs by sulforhodamine B assay relative to control; details: read-out: Activity
OVCAR-3 [18] = experiment: Growth inhibition of human OVCAR-3 cells incubated for 48 hrs by sulforhodamine B assay; details: for CC50: read-out: LC50 (the source's name); procedure, shortened: as §1
UACC-257 [19] = experiment: Growth inhibition of human UACC-257 cells assessed as cell growth at 0.01 uM incubated for 48 hrs by sulforhodamine B assay relative to control; details: read-out: Activity
NCI-H226 = experiment: Growth inhibition of human NCI-H226 cells assessed as cell growth at 0.01 uM incubated for 48 hrs by sulforhodamine B assay relative to control; details: read-out: Activity

Cc1ccc(NC(=O)c2sc3nc4c(cc3c2N)C(=O)CCC4)cc1C
growth at 1 µM (NCI-H322M): 49% | growth at 0.1 µM (SNB-19): 88% | growth at 0.01 µM (SK-MEL-2): 105% | growth at 1 µM (LOX IMVI [1]): 42% | growth at 0.01 µM (SNB-75 [2]): 78% | growth at 100 µM (Malme-3M [3]): 28% | growth at 0.01 µM (NCI-H522): 100% | growth at 100 µM (NCI/ADR-RES [4]): 4% | growth at 0.1 µM (NCI/ADR-RES [5]): 102% | growth at 0.01 µM (Malme-3M [6]): 96% | growth at 0.01 µM (MOLT-4): 103% | GI50 (SW-620): 0.4 µM | LC50 (concentration killing 50% of cells) (SW-620): > 100 µM | TGI (SW-620): > 100 µM | growth at 100 µM (SF-539): 7% | growth at 100 µM (UACC-257 [7]): 35% | growth at 0.1 µM (MDA-MB-468): 83% | growth at 0.01 µM (SK-MEL-5): 95% | growth at 0.01 µM (IGROV-1): 104% | GI50 (SNB-75 [8]): 0.183 µM | LC50 (SNB-75 [8]): > 100 µM | TGI (SNB-75 [8]): > 100 µM | growth at 0.1 µM (ACHN [9]): 95% | growth at 1 µM (786-0): 40% | growth at 100 µM (OVCAR-3 [10]): -23% | growth at 1 µM (HOP-92 [11]): 29% | GI50 (ACHN [12]): 0.0239 µM | TGI (ACHN [12]): > 100 µM | CC50 (ACHN [12]): > 100 µM | GI50 (LOX IMVI [13]): 0.716 µM | LC50 (LOX IMVI [13]): > 100 µM | TGI (LOX IMVI [13]): > 100 µM | GI50 (RPMI-8226): 1.43 µM | LC50 (RPMI-8226): > 100 µM | growth at 100 µM (HOP-92 [14]): 2% | growth at 100 µM (COLO 205 [15]): -56% | growth at 0.01 µM (BT-549): 107% | growth at 0.1 µM (COLO 205 [16]): 98% | growth at 0.1 µM (OVCAR-5): 87% | growth at 100 µM (T47D): -13% | growth at 0.01 µM (HOP-92 [17]): 87% | GI50 (OVCAR-3 [18]): 0.343 µM | TGI (OVCAR-3 [18]): 1.4 µM | CC50 (OVCAR-3 [18]): > 100 µM | growth at 0.01 µM (UACC-257 [19]): 96% | growth at 0.01 µM (NCI-H226): 90%

Nc1c(C(=O)Nc2ccccc2)sc2nc3c(cc12)CN(Cc1ccccc1)CC3
growth at 1 µM (NCI-H322M): 91% | growth at 0.1 µM (SNB-19): 94% | growth at 0.01 µM (SK-MEL-2): 96% | growth at 1 µM (LOX IMVI [1]): 98% | growth at 0.01 µM (SNB-75 [2]): 91% | growth at 100 µM (Malme-3M [3]): 14% | growth at 0.01 µM (NCI-H522): 89% | growth at 100 µM (NCI/ADR-RES [4]): 29% | growth at 0.1 µM (NCI/ADR-RES [5]): 101% | growth at 0.01 µM (Malme-3M [6]): 87% | growth at 0.01 µM (MOLT-4): 97% | GI50 (SW-620): 20.8 µM | LC50 (concentration killing 50% of cells) (SW-620): > 100 µM | TGI (SW-620): > 100 µM | growth at 100 µM (SF-539): 11% | growth at 100 µM (UACC-257 [7]): 44% | growth at 0.1 µM (MDA-MB-468): 98% | growth at 0.01 µM (SK-MEL-5): 104% | growth at 0.01 µM (IGROV-1): 95% | GI50 (SNB-75 [8]): 1.32 µM | TGI (SNB-75 [8]): 3.5 µM | growth at 0.1 µM (ACHN [9]): 91% | growth at 1 µM (786-0): 106% | growth at 100 µM (OVCAR-3 [10]): 20% | growth at 1 µM (HOP-92 [11]): 74% | GI50 (ACHN [12]): 5.5 µM | TGI (ACHN [12]): > 100 µM | CC50 (ACHN [12]): > 100 µM | GI50 (LOX IMVI [13]): 10.5 µM | LC50 (LOX IMVI [13]): > 100 µM | TGI (LOX IMVI [13]): > 100 µM | GI50 (RPMI-8226): 55.8 µM | LC50 (RPMI-8226): > 100 µM | TGI (RPMI-8226): > 100 µM | growth at 100 µM (HOP-92 [14]): -30% | growth at 100 µM (COLO 205 [15]): 23% | growth at 0.01 µM (BT-549): 97% | growth at 0.1 µM (COLO 205 [16]): 94% | growth at 0.1 µM (OVCAR-5): 92% | growth at 100 µM (T47D): 19% | growth at 0.01 µM (HOP-92 [17]): 92% | GI50 (OVCAR-3 [18]): 11.4 µM | TGI (OVCAR-3 [18]): > 100 µM | CC50 (OVCAR-3 [18]): > 100 µM | growth at 0.01 µM (UACC-257 [19]): 93% | growth at 0.01 µM (NCI-H226): 98%
